{"source": "paper PMC9407455", "about": "(Proceedings of the National Academy of Sciences of the …, 2022)", "test_system": "HeLa cell–derived xenografts", "test": "Xenograft tumor assay", "assay_type": "in vivo, mice", "settings": "iJMJD6 25 mg/kg or JQ1 50 mg/kg alone or in combination, i.p. every other day", "method_in_brief": "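Female BALB/c nude mice inoculated with HeLa cells, randomized, and injected i.p. every other day with DMSO or test compound at indicated doses. Tumour growth curves and endpoint tumour weights recorded (mean ±SEM); tumour lysates immunoblotted.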"}
{"smiles": "Cc1sc2c(c1C)C(c1ccc(Cl)cc1)=N[C@@H](CC(=O)OC(C)(C)C)c1nnc(C)n1-2", "note": "[JQ1]", "values": [{"measurement": "tumor suppressive effect", "result": "readily seen"}]}
